Assay results as given in ChEMBL document CHEMBL1208669, “Synthesis of 2-(pyrimidin-2-yl)-1-phenyl-2,3,4,9-tetrahydro-1H-beta-carbolines as antileishmanial agents” (Eur J Med Chem, 2010).
≈ marks a conversion by molar mass, not a printed value. Calls of active or inactive are those of the source. The rule behind the calls is not given here.

Key:
[1] = tested on: Leishmania donovani; experiment: Antileishmanial activity against amastigote of Leishmania donovani MHOM/IN/80/Dd8 infected in mouse J774A1 cells after 72 hrs by luciferase reporter gene assay; format: functional, organism-based; details: MHOM/IN/80/Dd8, J774.A1, 72 h
Procedure, shortened: (§1)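 J774A.1 macrophages were seeded at 1.5 × 10⁴ cells/well in RPMI-1640 + 10% FCS, 37 °C, CO₂, for 24 h. They were then infected with stationary-phase luciferase-transfected Dd8 promastigotes (2.25 × 10⁵/well), which transform to amastigotes. Compounds (0.25–10 range) were added in fresh medium for 72 h. Medium was removed, PBS and Steady Glo added, and luminescence read. Inhibition vs untreated controls; IC50 by logit regression.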

[2] = tested on: C-33-A; experiment: Cytotoxicity against human C33A cells by MTT assay; format: functional, cell-based
[3] = tested on: MCF7; experiment: Cytotoxicity against human MCF7 cells by MTT assay; format: functional, cell-based
[4] = tested on: DU-145; experiment: Cytotoxicity against human DU145 cells by MTT assay; format: functional, cell-based
[5] = tested on: KB; experiment: Cytotoxicity against human KB cells by MTT assay; format: functional, cell-based
[6] = Cytotoxicity against mouse J774A1 cells after 72 hrs by MTT assay; format: cell-based, J774.A1
Procedure, shortened: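 J774A.1 cells were grown in RPMI + 10% FCS with gentamycin. Exponential cells (1 × 10⁴/well) were exposed to a range of drug concentrations (DMSO stocks diluted in complete medium) for 72 h at 37 °C in humidified CO₂/air. MTT was added, formazan dissolved in DMSO after 15 min shaking, and absorbance read at 544 nm. CC50 is the 50% viability reduction versus medium-only cells.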

[7] = tested on: Vero; experiment: Cytotoxicity against african green monkey Vero cells by MTT assay; format: cell-based; details: chlorocebus sabaeus
[8] = tested on: Leishmania donovani; experiment: Antileishmanial activity against promastigotes of Leishmania donovani MHOM/IN/80/Dd8 after 72 hrs by luciferase reporter gene assay relative to control; format: functional
Procedure, shortened: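 Dd8 promastigotes transfected with firefly luciferase were kept in medium 199 + 10% FCS with antibiotics under G418. Late-log cells were incubated 72 h with serial drug dilutions, with parallel DMSO dilutions as controls. An aliquot was mixed 1:1 with Steady Glo and luminescence read as RLU. % inhibition = (N − n) × 100/N versus untreated control RLU; tested as serial dilutions or single concentration.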

[9] = Selectivity index, ratio of CC50 for mouse J774A1 cells to IC50 for amastigote of Leishmania donovani MHOM/IN/80/Dd8; format: functional, J774.A1
Procedure, shortened: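 Ratio of CC50 (J774A.1 MTT, 72 h) to IC50 against intracellular amastigotes in J774A.1 macrophages (luciferase read-out, 72 h).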

[10] = tested on: Vero; experiment: Cytotoxicity against african green monkey Vero cells up to 50 ug/ml by MTT assay; format: cell-based; details: chlorocebus sabaeus
[11] = tested on: C-33-A; experiment: Cytotoxicity against human C33A cells up to 50 ug/ml by MTT assay; format: functional, cell-based
[12] = tested on: KB; experiment: Cytotoxicity against human KB cells up to 50 ug/ml by MTT assay; format: functional, cell-based
[13] = tested on: MCF7; experiment: Cytotoxicity against human MCF7 cells up to 50 ug/ml by MTT assay; format: functional, cell-based
[14] = tested on: DU-145; experiment: Cytotoxicity against human DU145 cells up to 50 ug/ml by MTT assay; format: functional, cell-based
[15] = tested on: Leishmania donovani; experiment: Antileishmanial activity against amastigote of Leishmania donovani MHOM/IN/80/Dd8 infected in mouse J774A1 cells at 0.25 to 10 ug/ml after 72 hrs by luciferase reporter gene assay; format: functional, organism-based; details: j774.a1; procedure, shortened: as §1

Row | Compound | IC50 ([1]; read-out: IC50) [µg/mL] | IC50 [2] [µg/mL] | IC50 [3] [µg/mL] | IC50 [4] [µg/mL] | IC50 [5] [µg/mL] | CC50 at 72 h ([6]; read-out: CC50) [µg/mL] | IC50 [7] [µg/mL] | inhibition (INH) [8] [%] | Ratio CC50/IC50 [9] | IC50 [1] [µg/mL] | CC50 at 72 h [6] [µg/mL] | Activity [10] | Activity [11] | Activity [12] | Activity [13] | Activity [14] | IC50 [15]
1 | CN1CCN(c2cc(N3CCN(C)CC3)nc(N3CCc4c([nH]c5ccccc45)C3c3ccc4c(c3)OCO4)n2)CC1 (racemic) | 0.49 (≈ 0.865 µM) | 1.1 (≈ 1.94 µM) | 1.2 (≈ 2.12 µM) | 1.5 (≈ 2.65 µM) | 2 (≈ 3.53 µM) | 2.8 (≈ 4.94 µM) | 2.6 (≈ 4.59 µM) | 99.96 | 5.71 | – | – | – | – | – | – | – | –
2 | Cc1ccc(C2c3[nH]c4ccccc4c3CCN2c2nc(Cl)cc(Cl)n2)cc1 (racemic) | – | 24.9 (≈ 60.8 µM) | 28 (≈ 68.4 µM) | 20.2 (≈ 49.4 µM) | 21.6 (≈ 52.8 µM) | – | 33.7 (≈ 82.3 µM) | 84.15 | 4.09 | 6 (≈ 14.7 µM) | 24.6 (≈ 60.1 µM) | – | – | – | – | – | –
3 | COc1cc(C2c3[nH]c4ccccc4c3CCN2c2nc(Cl)cc(Cl)n2)cc(OC)c1OC (racemic) | 3.81 (≈ 7.85 µM) | – | – | – | – | – | – | 81.68 | – | – | – | Non-toxic | inactive | inactive | inactive | inactive | –
4 | CN1CCN(c2cc(N3CCN(C)CC3)nc(NCCc3c[nH]c4ccccc34)n2)CC1 | 1.74 (≈ 4 µM) | 26 (≈ 59.8 µM) | 35.2 (≈ 81 µM) | 21.3 (≈ 49 µM) | 33.4 (≈ 76.9 µM) | 18.4 (≈ 42.3 µM) | 29.7 (≈ 68.3 µM) | 100 | 10.55 | – | – | – | – | – | – | – | –
5 | COc1cc(OC)cc(C2c3[nH]c4ccccc4c3CCN2c2nc(Cl)cc(Cl)n2)c1 (racemic) | – | – | – | – | – | – | – | 90.57 | – | – | – | Non-toxic | inactive | inactive | inactive | inactive | Not Active
6 | COc1ccc(C2c3[nH]c4ccccc4c3CCN2c2nc(N3CCOCC3)cc(N3CCOCC3)n2)cc1 (racemic) | 4.48 (≈ 8.51 µM) | 2.5 (≈ 4.75 µM) | 3.9 (≈ 7.41 µM) | 4.5 (≈ 8.54 µM) | 5.1 (≈ 9.68 µM) | 67.7 (≈ 128 µM) | 7.8 (≈ 14.8 µM) | 97.25 | 15.1 | – | – | – | – | – | – | – | –
7 | COc1ccc(C2c3[nH]c4ccccc4c3CCN2c2nc(Cl)cc(Cl)n2)cc1OC (racemic) | 1.93 (≈ 4.24 µM) | – | – | – | – | 29.8 (≈ 65.4 µM) | – | 93.06 | 15.43 | – | – | Non-toxic | inactive | inactive | inactive | inactive | –
8 | CCc1ccc(C2c3[nH]c4ccccc4c3CCN2c2nc(Cl)cc(Cl)n2)cc1 (racemic) | – | 19.8 (≈ 46.8 µM) | 32.4 (≈ 76.5 µM) | 23 (≈ 54.3 µM) | 22.8 (≈ 53.9 µM) | – | 37.8 (≈ 89.3 µM) | 60.24 | 6.87 | 4.46 (≈ 10.5 µM) | 30.7 (≈ 72.4 µM) | – | – | – | – | – | –
9 | COc1cccc(C2c3[nH]c4ccccc4c3CCN2c2nc(Cl)cc(Cl)n2)c1 (racemic) | – | – | – | – | – | – | – | 44.33 | – | – | – | Non-toxic | inactive | inactive | inactive | inactive | Not Active
10 | COc1ccc(C2c3[nH]c4ccccc4c3CCN2c2nc(Cl)cc(Cl)n2)c(OC)c1 (racemic) | – | – | – | – | – | – | – | 54.14 | – | – | – | Non-toxic | inactive | inactive | inactive | inactive | Not Active
11 | CCN1CCN(c2cc(N3CCN(CC)CC3)nc(N3CCc4c([nH]c5ccccc45)C3c3ccc4c(c3)OCO4)n2)CC1 (racemic) | 0.48 (≈ 0.807 µM) | 4.1 (≈ 6.89 µM) | 3.6 (≈ 6.05 µM) | 6.2 (≈ 10.4 µM) | 4.5 (≈ 7.57 µM) | 2.5 (≈ 4.2 µM) | 5.9 (≈ 9.92 µM) | 99.94 | 5.2 | – | – | – | – | – | – | – | –
12 | COc1ccc(OC)c(C2c3[nH]c4ccccc4c3CCN2c2nc(Cl)cc(Cl)n2)c1 (racemic) | – | – | – | – | – | – | – | 85.34 | – | – | – | Non-toxic | inactive | inactive | inactive | inactive | Not Active
13 | COc1ccc(C2c3[nH]c4ccccc4c3CCN2c2nc(Cl)cc(Cl)n2)cc1 (racemic) | 3.57 (≈ 8.39 µM) | 4.2 (≈ 9.87 µM) | 5.2 (≈ 12.2 µM) | 10.1 (≈ 23.7 µM) | 4.5 (≈ 10.6 µM) | – | 9.8 (≈ 23 µM) | 81.68 | – | – | – | – | – | – | – | – | –
14 | COc1ccccc1C1c2[nH]c3ccccc3c2CCN1c1nc(Cl)cc(Cl)n1 (racemic) | – | – | – | – | – | – | – | 38.79 | – | – | – | Non-toxic | inactive | inactive | inactive | inactive | Not Active
15 | Clc1cc(Cl)nc(N2CCc3c([nH]c4ccccc34)C2c2cccc(Br)c2)n1 (racemic) | 7.79 (≈ 16.4 µM) | 21.7 (≈ 45.8 µM) | 23.4 (≈ 49.3 µM) | 15.8 (≈ 33.3 µM) | 15.6 (≈ 32.9 µM) | 14 (≈ 29.6 µM) | 24.3 (≈ 51.2 µM) | 79.65 | 1.81 | – | – | – | – | – | – | – | –
16 | Clc1cc(Cl)nc(NCCc2c[nH]c3ccccc23)n1 | 7.34 (≈ 23.9 µM) | – | – | – | – | 20.6 (≈ 67 µM) | – | 99.78 | 2.8 | – | – | Non-toxic | inactive | inactive | inactive | inactive | –
17 | c1ccc2c(CCNc3nc(N4CCOCC4)cc(N4CCOCC4)n3)c[nH]c2c1 | 3.05 (≈ 7.47 µM) | – | – | – | – | 19.4 (≈ 47.4 µM) | – | 99.72 | 6.34 | – | – | Non-toxic | – | – | – | – | –
18 | Clc1cc(Cl)nc(N2CCc3c([nH]c4ccccc34)C2c2ccc(OCc3ccccc3)cc2)n1 (racemic) | – | – | – | – | – | – | – | 36.85 | – | – | – | Non-toxic | inactive | inactive | inactive | inactive | Not Active
19 | N=C(N)c1ccc(OCCCCCOc2ccc(C(=N)N)cc2)cc1 [PENTAMIDINE] | – | – | – | – | – | 25.1 (≈ 73.9 µM) | – | 100 | – | – | – | – | – | – | – | – | –
